# Source: PubChem
# Rows were chosen to be rich in hits. Some 2% of all compounds tested hit in one or more screens of this group.
# PvdQ acylase = P. aeruginosa PvdQ acylase inhibitors, primary screen, biochemical, fluorescence, plate reader and imaging, single point; inhibition, % at 10 µM; AID 488965, 2010; PvdQ acylase [Pseudomonas aeruginosa LESB58]; purified PvdQ acylase; 340,000 compounds, 0.063% hits; in the data active = inhibition above about 30%, passing the limit was not always enough;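 also: 0% = vehicle neutral wells and 100% = reference inhibitor wells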
# IMP-1 inhibitor = IMP-1 metallo-beta-lactamase inhibitors, primary screen, biochemical, epi-absorbance readout, Pseudomonas aeruginosa enzyme; 290,000 compounds, 0.45% hits; purified IMP-1, nitrocefin hydrolysis, epi-absorbance fluorescence; metallo-beta-lactamase IMP-1 (Pseudomonas aeruginosa); inhibition, % at 5.6 µM;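 active = inhibition above the mean plus 3 SD of all compounds in the same screening run, cut at about 4.5% in these data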;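 also: 0% = IMP-1 with DMSO and 100% = DMSO wells lacking enzyme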
#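 System: Purified recombinant IMP-1 metallo-beta-lactamase enzyme | Measured by: Fluorescence quenching readout, ex 480/em 530 nm | Replication: Singlicate | Incubation: 15 min preincubation plus 25 min reaction at 25 °C | Evaluation: Percent inhibition from optical density relative to buffer-blank wells | Benchmarks: DMSO with and without IMP-1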
# MIN6 prolif-1 = inducers of MIN6 beta-cell proliferation, primary screen, ATP luminescence, uHTS; MIN6 cells proliferation, ATPlite luminescence, 48 h; cells starved in 0.2% serum; 100% = growth in 10% serum; proliferation, % at 10 µM; 330,000 compounds, 0.29% hits; AID 2380, 2010;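 active = compounds whose signal lies at least 3.5 SD above the mean of all wells on their plate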;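 also: 0% = DMSO-treated cells in low-serum medium and 100% = 10% serum control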
# ATG4B inhibitor = ATG4B protease inhibitors, primary screen, biochemical, fluorescence, uHTS. inhibition, % at 8.33 µM. 340,000 compounds, 0.51% hits. AID 504462, 2011. ATG4B cleavage of LC3-PLA2, NBD-HPC fluorescence, 1 h. Cysteine protease ATG4B (Homo sapiens), Q9Y4P1; in the data active = inhibition above about 40%
# VIM-2 inhibitor = VIM-2 metallo-beta-lactamase inhibitors, primary screen, biochemical, epi-absorbance readout, Pseudomonas aeruginosa enzyme. purified VIM-2, nitrocefin hydrolysis, epi-absorbance fluorescence. inhibition, % at 5.6 µM. 290,000 compounds, 0.89% hits;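 active = inhibition above the mean of all tested compounds plus 3 SD, cutoff set per screening run, cut at about 7.5% in these data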;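 also: red hydrolysis product quenches plate fluorescence so inhibitors raise well fluorescence; 0% = enzyme with DMSO and 100% = DMSO without enzyme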
# HKDC1 inhibitor = HKDC1 hexokinase inhibitors, primary screen, biochemical, fluorescence, uHTS | recombinant HKDC1, G6PDH/diaphorase resazurin coupled fluorescence | Q2TB90 | AID 493160, 2011 | 340,000 compounds, 0.16% hits | inhibition, % at 20 µM;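 active = inhibition above about 35% when tested at 20 µM, limit read from the data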;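 also: plate controls were DMSO wells with enzyme for no effect and DMSO wells lacking enzyme for full effect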
# Target sequence (Q2TB90 whole entry, looked up): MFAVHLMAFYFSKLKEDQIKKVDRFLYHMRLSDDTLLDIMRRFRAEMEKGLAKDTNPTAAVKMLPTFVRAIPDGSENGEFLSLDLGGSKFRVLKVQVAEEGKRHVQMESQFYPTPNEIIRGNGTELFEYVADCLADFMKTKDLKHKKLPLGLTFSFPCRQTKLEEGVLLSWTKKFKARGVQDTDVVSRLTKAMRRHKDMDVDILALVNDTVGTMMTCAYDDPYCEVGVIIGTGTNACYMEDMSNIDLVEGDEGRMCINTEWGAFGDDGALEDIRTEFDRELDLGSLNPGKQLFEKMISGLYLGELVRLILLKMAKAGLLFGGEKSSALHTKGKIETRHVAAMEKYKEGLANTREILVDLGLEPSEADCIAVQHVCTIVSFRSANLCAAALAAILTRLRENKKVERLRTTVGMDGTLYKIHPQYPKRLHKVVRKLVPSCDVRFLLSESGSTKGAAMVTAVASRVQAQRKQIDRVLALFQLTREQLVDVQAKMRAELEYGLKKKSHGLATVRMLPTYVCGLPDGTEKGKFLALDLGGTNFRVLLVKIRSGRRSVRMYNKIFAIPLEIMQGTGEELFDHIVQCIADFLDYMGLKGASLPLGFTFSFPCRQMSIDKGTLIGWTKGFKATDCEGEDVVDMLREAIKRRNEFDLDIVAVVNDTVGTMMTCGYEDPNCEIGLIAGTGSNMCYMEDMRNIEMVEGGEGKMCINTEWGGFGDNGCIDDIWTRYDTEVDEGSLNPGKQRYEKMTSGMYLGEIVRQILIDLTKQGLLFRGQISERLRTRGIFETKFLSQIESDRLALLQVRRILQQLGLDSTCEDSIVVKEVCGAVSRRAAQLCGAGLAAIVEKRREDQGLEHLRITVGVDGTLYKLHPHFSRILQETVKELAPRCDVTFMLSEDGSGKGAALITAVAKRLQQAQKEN
#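 Test system: Recombinant HKDC1 (HK5) hexokinase enzyme, produced in-house | Input: HKDC1 at 5 µg/mL | Buffer or medium: Tris pH 8.0 buffer with MgCl2, Tween-20, BSA, BME | Schedule: 90 min reaction incubation at room temperature, dark | Technique: Resazurin-to-resorufin fluorescence via G6PDH and diaphorase coupling, 525/613 nm | Controls: DMSO wells with and without enzyme mix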
# VIM-2 confirm = P. aeruginosa VIM-2 enzyme inhibition – biochemical, epi-absorbance, HTS, confirmation; shares compounds with IMP-1 inhibitor; purified VIM-2 enzyme, nitrocefin absorbance; inhibition, % at 5.6 µM; 200 compounds, 73% hits; AID 1860, 2009; in the data active = inhibition above about 8%;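 also: 0% = enzyme with vehicle and 100% = no enzyme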
# TEM-1 inh 2 = Serine beta-lactamase TEM-1 inhibition, biochemical epi-absorbance counter-screen for IMP-1/VIM-2 inhibitor program | shares compounds with IMP-1 inhibitor | TEM-1 beta-lactamase, nitrocefin absorbance inhibition | inhibition, % at 5.6 µM | 200 compounds, 50% hits | AID 2184, 2009; in the data active = inhibition above about 0.66%
# IMP-1 confirm = IMP-1 metallo-beta-lactamase inhibitors, confirmation, biochemical, epi-absorbance, hits shared with VIM-2 screen; shares compounds with IMP-1 inhibitor; purified IMP-1 enzyme, absorbance substrate hydrolysis; inhibition, % at 5.6 µM; 200 compounds, 60% hits; in the data active = inhibition above about 4.9%;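 also: 0% = enzyme with vehicle and 100% = vehicle without enzyme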
# MIN6 prolif-2 = inducers of beta-cell proliferation in MIN6, confirmation, MIN6 cells, mouse. 920 tested, under 10 active. shares compounds with MIN6 prolif-1. ATPlite luminescence, 48 h; cells kept in 0.2% serum; scaled between 0.2% and 10% serum. proliferation increase, % at 50 µM;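 active = proliferation increase above 40% at any of the four tested concentrations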
# * hit, by the source's call; i = inactive; / = no result shown; + = active, no number.
SMILES,PvdQ acylase,IMP-1 inhibitor,MIN6 prolif-1,ATG4B inhibitor,VIM-2 inhibitor,HKDC1 inhibitor,MIN6 prolif-2,others
CCN(CC)S(=O)(=O)c1cc(OC)c(Cl)cc1OC,-9.8,-0.9,7.8*,0.2,-3.3,-14.5,-1.4,
Cc1ccc(C)c(N2N=C(C(=O)N(CC(C)C)c3c(N)n(Cc4ccccc4)c(=O)[nH]c3=O)CCC2=O)c1,-13.0,1.8,2.5,-4.1,-0.8,1.0,/,
Nc1ccc[n+](Cc2ccccn2)c1,-15.2,-1.8,4.9*,-11.3,-2.4,-1.4,1.1,
COc1cc(/C(C)=N/NC(=O)c2nnn(-c3nonc3N)c2-c2cccs2)ccc1O,3.7,-3.7,4.6*,0.1,-1.7,-5.7,-3.8,
CSCCC(NC(=O)c1ccco1)C(=O)NCc1ccc2c(c1)OCO2 (stereo not drawn),-14.5,/,0.8,-8.3,/,-4.4,/,
Cc1cc(C)c2c(c1)/C(=N/NC(=O)c1cc(C)oc1C)CCC2,-4.1,-1.9,0.0*,-1.0,-5.6,-15.3,-1.0,
Cc1ccc(NC(=O)CN(C)C(=O)CNC(=O)c2cccs2)cc1,-1.0,/,11.8*,1.5,/,1.6,-3.1,
COc1ccc(Br)cc1S(=O)(=O)N1CCCc2ccccc21,-4.4,-6.9,-0.9,0.0,-3.0,-0.1,/,
CCN(C(=O)CN1C(=S)NC(C)(C)CC1C)c1ccc(C)c(C)c1 (stereo not drawn),-5.7,-1.8,9.3*,-4.5,-0.3,0.1,-1.6,
c1ccc(COc2ncnc3c2ncn3CCCNCc2ccc3c(c2)OCO3)cc1,-16.5,/,/,2.3,/,-3.8,/,
CCOC(=O)C1=C(COC(=O)/C=C/c2ccc(OC)cc2OC)NC(=O)NC1C (stereo not drawn),-9.5,/,13.1*,4.2,/,-2.9,1.6,
CCOC(=O)c1ccccc1OCc1cc(/C=N/n2cncn2)ccc1OC,-13.8,-5.0,7.8*,-25.6,-1.0,3.7,2.0,
CNc1ccc2c3c(cccc13)C(=O)N(C)C2=O,-10.5,44.2*,1.7,-166.8,49.9*,5.8,/,VIM-2 confirm=75.8*;TEM-1 inh 2=87.0*;IMP-1 confirm=59.3*
O=C(NCC(=O)N1CC=C(c2ccccc2)CC1)c1ccccc1Br,-5.7,-4.3,-0.6,-0.6,-1.5,-2.9,/,
O=C(O)c1c(C(=O)O)c(-c2ccc(Cl)c(Cl)c2)n2c1CSC2,-4.7,4.9*,-2.0,-1.0,57.0*,5.4,/,VIM-2 confirm=55.1*;TEM-1 inh 2=-1.4;IMP-1 confirm=3.5
COc1cc(C(N)=O)ccc1OCc1ccccc1,-11.9,-2.7,0.0,-2.5,-5.2,-2.8,/,
COc1ccc(CNC(=O)C2CCN(S(=O)(=O)c3ccc4c(c3)CC(C)N4C(=O)C3CC3)CC2)cc1 (stereo not drawn),-16.8,-1.9,0.5,-11.5,-1.9,-0.7,/,
Cc1cc(Nc2ccc(Br)cc2)n2nc(C)nc2n1,-9.7,-2.7,-0.4,-3.6,4.7,2.1,/,
COc1ccc(OC)c(C2=Nn3c(nnc3C3CCCCC3)SC2)c1,7.4,-3.1,9.3*,-11.1,0.9,0.0,-6.3,
CCOc1cc2c(cc1/C=C/c1noc(C)c1[N+](=O)[O-])OC(C)C2 (stereo not drawn),-9.0,13.0*,-1.8,-4.6,16.9*,-1.4,/,VIM-2 confirm=20.4*;TEM-1 inh 2=30.3*;IMP-1 confirm=18.1*
COc1ccc2c(c1)[nH]c1c(=O)n(CCN(C)C)cnc12,3.5,-2.8,0.4,0.1,-0.2,3.9,/,
CNC(=S)N/N=C/c1ccc(OCC(=O)Nc2c(C)cc(C)cc2C)c(OC)c1,7.7,-4.3,0.0*,-9.2,-1.6,-12.2,-1.3,
CC(C)(C)NC(=O)C12CC3CC(CC(Cl)(C3)C1)C2,-5.8,-3.2,8.0*,-4.6,-0.6,-13.3,-1.8,
Cc1cc(C)c2c(N)c(C(=O)c3ccccc3)oc2n1,-3.0,-3.3,4.7,-4.4,-0.9,15.9,/,
CN(C)/C=C1\C=C2C(=O)c3ccccc3N2C1=O,-11.1,20.9*,-1.0,i,19.9*,2.6,/,VIM-2 confirm=134.0*;TEM-1 inh 2=+;IMP-1 confirm=118.7*
SMILES,PvdQ acylase,IMP-1 inhibitor,MIN6 prolif-1,ATG4B inhibitor,VIM-2 inhibitor,HKDC1 inhibitor,MIN6 prolif-2,others
CN(C(=O)CC1C(=O)NCCN1Cc1ccccc1C(F)(F)F)C1CCOCC1 (stereo not drawn),1.2,-3.8,-0.6,1.1,1.2,1.0,/,
O=C1C2C(c3ccccc3)C=CC(c3ccccc3)C2C(=O)N1c1ccncc1 (stereo not drawn),-1.9,65.1*,-2.3,-4.7,25.1*,-1.4,/,VIM-2 confirm=11.1*;TEM-1 inh 2=-1.4;IMP-1 confirm=28.8*
CCOc1ccccc1/C=C(\C#N)C1=CCCC1,-12.4,-2.3,0.6,-7.0,0.3,-0.1,/,
CCOC(=O)/C(=C\C=C1/Sc2ccccc2N1CC)C(C)=O,0.8,7.8*,/,-2.4,8.5*,12.2,/,VIM-2 confirm=7.3;TEM-1 inh 2=0.7*;IMP-1 confirm=3.8
COc1ccc(CNS(=O)(=O)c2cc3c4c(c2)C(C)C(=O)N4CCC3)cc1 (stereo not drawn),-13.8,-2.5,-1.3,-4.0,-2.3,-1.9,/,
CC(=O)Nc1ccc(NC(=O)C(C)OC(=O)c2cccc(S(=O)(=O)N3CCCCCC3)c2)cc1 (stereo not drawn),9.5,/,12.4*,-2.9,/,2.3,0.1,
CCN(CC(=O)Nc1ccc(OC)cc1)C(=O)Cc1ccsc1,10.9,/,-0.4,-2.3,/,4.4,/,
O=C(CN1CCCCC1)NNc1nc(-c2ccccc2)c2cc(Br)ccc2n1,3.1,-3.2,-2.9,-2.6,-3.0,-5.2,/,
Oc1ccc(/C=N/Nc2nccnc2Cl)c(O)c1,-4.2,-4.4,-4.1,-9.8,-4.3,-4.8,/,
COCC1CCCCN1C(=O)c1ccc(OC)c(OC2CCN(C(C)C)CC2)c1 (stereo not drawn),-10.6,-2.0,4.8*,5.5,-0.5,-6.3,-1.9,
